Data set [1] relates to Liver microsome. Put plainly: Retention time in Wistar rat liver microsomes at 50 ug/ml after 10 mins by HPLC analysis. The class given is ADME. A digest of the protocol: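 Liver microsomes from phenobarbital-pretreated male Wistar rats (protein 2.1 mg/mL), with an NADPH-generating system (NADP, glucose 6-phosphate, MgCl2, G6P dehydrogenase) in 0.1 M phosphate pH 7.4. Incubated under oxygen at 37 °C for 10 min, then extracted with hexane. OH-CCNU isomers resolved by analytical HPLC using n-heptane–dichloromethane–propan-2-ol (960:63:35) at 1.9 mL/min; elution times recorded.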

Data set [2] is described as follows: Antitumor activity against mouse TLX5 cells allografted in mouse assessed as increase in host survival time at 5 mg/kg relative to control. The data set is classed as functional, TLX-5.
The subject of data set [3] is Liver microsome. Put plainly: Drug metabolism in Wistar rat liver microsomes assessed as recovered CCNU level at 2.8 mg after 10 mins by HPLC analysis. The data set is classed as ADME. The conditions noted are these: in vitro. A digest of the protocol: (§1)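 Microsomes from phenobarbital-pretreated male Wistar rat liver (protein 2.1 mg/mL) in 0.1 M phosphate pH 7.4 with NADP, glucose 6-phosphate, MgCl₂ and G6PDH. Incubated under O₂ at 37 °C for 10 min; 2.8 mg (12 μmol) substrate in 20 mL total. Hexane extraction, then silica HPLC quantification of residual CCNU and OH-CCNU isomers.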
On the technique in general: Liver microsomes are vesicles of endoplasmic reticulum, rich in cytochrome P450 enzymes.

The subject of data set [4] is Liver microsome. Put plainly: Drug metabolism in Wistar rat liver microsomes assessed as recovered total OH-CCNU derivatives level at 2.8 mg after 10 mins by HPLC analysis. As to conditions: in vitro. The data set is classed as ADME. The gist of the method: as §1
The nature of data set [5]: Antitumor activity against mouse TLX5 cells allografted in mouse assessed as increase in host survival time at 10 mg/kg relative to control. The data set is classed as functional, TLX-5.
Data set [6] in a line: Antitumor activity against mouse TLX5 cells allografted in mouse assessed as increase in host survival time at 20 mg/kg relative to control. The class given is functional, TLX-5.
Data set [7] in a line: Antitumor activity against mouse TLX5 cells allografted in mouse assessed as increase in host survival time at 40 mg/kg relative to control. The class given is functional, TLX-5.
The nature of data set [8]: Antitumor activity against mouse TLX5 cells allografted in mouse assessed as increase in host survival time at 80 mg/kg relative to control. The class given is functional, TLX-5.
Data set [9] can be described thus: Antitumor activity against mouse TLX5 cells allografted in mouse assessed as increase in host survival time at 160 mg/kg relative to control. The class given is functional, TLX-5.
Data set [10] is described as follows: Drug metabolism in Wistar rat liver microsomes at 50 ug/ml after 2.5 mins. The data set is classed as ADME. As to conditions: read-out: Drug metabolism. The gist of the method:
(§2)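 Equimolar CCNU and CCNU-d10, each 50 μg/mL (0.21 mM), co-incubated at 37 °C under O₂ with phenobarbital-induced male Wistar rat liver microsomes plus NADPH-generating system in 0.1 M phosphate pH 7.4. Duplicate 1 mL samples taken at intervals into hexane containing CCNU-d4 internal standard. Residual drug measured by 12 eV mass spectrometry. Heat-inactivated microsomes used as control.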

The nature of data set [11]: Drug metabolism in Wistar rat liver microsomes at 50 ug/ml after 5 mins. The class given is ADME. The conditions noted are these: read-out: Drug metabolism. The gist of the method:
as §2

A short description of data set [12]: Drug metabolism in Wistar rat liver microsomes at 50 ug/ml after 10 mins. The data set is classed as ADME. As to conditions: read-out: Drug metabolism. A digest of the protocol: as §2
Data set [13] in a line: Drug metabolism in Wistar rat liver microsomes at 50 ug/ml after 20 mins. The class given is ADME. As to conditions: read-out: Drug metabolism. The gist of the method: as §2
In data set [14] the test system is W256. Put plainly: Antitumor activity against 4 ug/ml compound treated rat Walker 256 cells allografted in rat assessed as increase of host survival time cells incubated for 2 hrs with rat liver microsomes and NADPH prior to animal injection. The class given is functional.
Data set [15] relates to W256. Put plainly: Antitumor activity against 1 ug/ml compound treated rat Walker 256 cells allografted in rat assessed as increase of host survival time cells incubated for 2 hrs with rat liver microsomes and NADPH prior to animal injection. The data set is classed as functional.
The subject of data set [16] is W256. Description: Antitumor activity against 0.5 ug/ml compound treated rat Walker 256 cells allografted in rat assessed as increase of host survival time cells incubated for 2 hrs with rat liver microsomes and NADPH prior to animal injection. The data set is classed as functional.
Data set [17] has as its system W256. Description: Antitumor activity against 0.25 ug/ml compound treated rat Walker 256 cells allografted in rat assessed as increase of host survival time cells incubated for 2 hrs with rat liver microsomes and NADPH prior to animal injection. The data set is classed as functional.
Data set [18] deals with W256. Description: Antitumor activity against 4 ug/ml compound treated rat Walker 256 cells allografted in rat assessed as increase of host survival time cells incubated for 2 hrs with NADPH prior to animal injection. The data set is classed as functional.
Data set [19] has as its system W256. Description: Antitumor activity against 1 ug/ml compound treated rat Walker 256 cells allografted in rat assessed as increase of host survival time cells incubated for 2 hrs with NADPH prior to animal injection. The class given is functional.
For data set [20], the system named is W256. Put plainly: Antitumor activity against 0.5 ug/ml compound treated rat Walker 256 cells allografted in rat assessed as increase of host survival time cells incubated for 2 hrs with NADPH prior to animal injection. The class given is functional.
The test system of data set [21] is W256. Description: Antitumor activity against 0.25 ug/ml compound treated rat Walker 256 cells allografted in rat assessed as increase of host survival time cells incubated for 2 hrs with NADPH prior to animal injection. The class given is functional.

The values that follow come from ChEMBL document CHEMBL3244370, “Synthesis, metabolism, and antitumor activity of deuterated analogues of 1-(2-chloroethyl)-3-cyclohexyl-1-nitrosourea” (J Med Chem, 1978).

With `O=NN(CCCl)C(=O)N[C@H]1CC[C@@H](O)CC1`, the Retention_time in the data set on Liver microsome [1] is listed as 9.6 min.
Still for that read-out and setting: then `O=NN(CCCl)C(=O)N[C@H]1CC[C@H](O)CC1`, with 16.9 min.
Same read-out and setting: then `O=NN(CCCl)C(=O)N[C@H]1CCCC[C@H]1O`, with 2.8 min.
Consider `[2H]C1([2H])CCCC([2H])([2H])C1NC(=O)N(CCCl)N=O`, for which the Activity in [2] is listed as -5.1%; in data set [5], 63.6%; in [6], 79.7%; in data set [7], 178.7%; in data set [8], -9.1%; in data set [9] it was -21.3%. For the same compound, the figures for the Drug metabolism with Liver microsome [3] and in the data set with Liver microsome [4] were 272 µg and 1089 µg, respectively.
Consider `[2H]C1([2H])CC(NC(=O)N(CCCl)N=O)CC([2H])([2H])C1([2H])[2H]`, for which the Activity in data set [2] is listed as 38.1%; in data set [5] it was 38.1%; in data set [6] it was 95.8%; in data set [7], 81.4%; in data set [8], -7.3%; in data set [9], -32%. Besides, the figures for the Drug metabolism with Liver microsome [3] and with Liver microsome [4] were 538 µg and 994 µg, respectively.
Consider `[2H]C1([2H])C(NC(=O)N(CCCl)N=O)C([2H])([2H])C([2H])([2H])C([2H])([2H])C1([2H])[2H]`, for which the metabolised at 2.5 min, 50 ug/ml in data set [10] was determined as 16.1%. Also, in data set [11], the metabolised at 5 min, 50 ug/ml is 38.3%. In data set [12], the metabolised at 10 min, 50 ug/ml was 69.5%. Further, the metabolised at 20 min, 50 ug/ml in [13] worked out at 91.9%. The Drug metabolism in the data set on Liver microsome [3] was found to be 498 µg; in the data set on Liver microsome [4], 911 µg. In addition, the Activity is 20% in [5]; 42% in [6]; 217% in data set [7]; -22% in data set [8]; -28% in [9].
As for `O=NN(CCCl)C(=O)N[C@H]1CCCC[C@@H]1O`, the Retention_time in the data set with Liver microsome [1] is given as 3.8 min.
Turning to `O=NN(CCCl)C(=O)N[C@H]1CCC[C@@H](O)C1`, the Retention time in the data set on Liver microsome [1] was 7.8 min.
Same read-out and setting: then `O=NN(CCCl)C(=O)N[C@H]1CCC[C@H](O)C1`, with 7.1 min.
As for `O=NN(CCCl)C(=O)NC1CCCCC1` [LOMUSTINE], the Activity in data set [2] is 1%; in the data set on W256 [15], 145%; in the data set on W256 [16] it was 106%; in the data set on W256 [17], 21%; in the data set with W256 [19] it was 64%; with W256 [20], 60%. The Activity is 9% with W256 [21]; 54% in data set [5]; 69.6% in [6]; 76.8% in data set [7]; -23.3% in [8]; -31.4% in data set [9]. Further, the Survival in the data set with W256 [14] and in the data set with W256 [18] was 30 days throughout. For the same compound, the metabolised at 2.5 min, 50 ug/ml in [10] came to 26.8%. In addition, the metabolised at 5 min, 50 ug/ml in data set [11] worked out at 47.9%. Moreover, in [12], the metabolised at 10 min, 50 ug/ml came to 72.5%. Also, the metabolised at 20 min, 50 ug/ml in data set [13] worked out at 91.8%. Further, in the data set on Liver microsome [4], the Drug metabolism was determined as 1230 µg.
